From ChEMBL document CHEMBL2029207, “Vascular barrier protective effects of eckol and its derivatives” (Bioorg Med Chem Lett, 2012)
Active and inactive are the calls of the source. The rule behind the calls is not given here.

Legend:
HUVEC [1] = test: Antiinflammatory activity in HUVEC cells assessed as inhibition of LPS-induced monocyte migration at 10 uM relative to LPS; type: functional; settings: Homo sapiens
Procedure, shortened: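 Monocyte transendothelial migration was measured across HUVECs stimulated with LPS at 100 ng/ml. The read-out was a migration index, with percent inhibition calculated against LPS alone. Controls were PBS (negative) and kaempferol-3-O-sophoroside (positive). Values are mean ± S.D. of three independent experiments.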

HUVEC [2] = test: Antiinflammatory activity in HUVEC cells assessed as inhibition of LPS-induced hyperpermeability at 10 uM relative to LPS; type: functional; settings: Homo sapiens
Procedure, shortened: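 Primary HUVECs were stimulated with LPS at 100 ng/ml, with or without test agent. Permeability was read as albumin flux across the monolayer in a dual-chamber system, by ELISA at OD650. Percent inhibition is relative to LPS alone, with PBS as the negative control and kaempferol-3-O-sophoroside as the positive control. Values are mean ± S.D. of three experiments.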

Mus musculus [3] = species: Mus musculus; test: Antiinflammatory activity in mice assessed as inhibition of acetic acid-induced hyperpermeability at 10 uM relative to acetic acid
Mus musculus [4] = species: Mus musculus; test: Antiinflammatory activity in mouse assessed as inhibition of CMC-Na-induced leukocyte migration into peritoneal cavity at 10 uM relative to CMC-Na; type: functional
Procedure, shortened: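 Mice received 1.0% CMC–Na to induce leukocyte migration, with or without test agent. Leukocytes recovered from the peritoneal cavity were counted (×10^6). Percent inhibition is relative to CMC–Na alone, with PBS and kaempferol-3-O-sophoroside as controls. Values are mean ± S.D. of three experiments.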

HUVEC [5] = test: Cytotoxicity against HUVEC cells assessed as decrease in cell viability up to 20 uM after 24 hrs; type: cell-based; settings: human
Procedure, shortened: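 HUVECs were exposed to each agent for 24 h and then assessed in cell viability assays.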

HUVEC [6] = test: Antiinflammatory activity in HUVEC cells assessed as inhibition of […]-induced monocyte binding to endothelial cells at 10 uM relative to control; settings: Homo sapiens

SMILES: O=c1c(O[C@@H]2O[C@H](CO)[C@@H](O)[C@H](O)[C@H]2O[C@@H]2O[C@H](CO)[C@@H](O)[C@H](O)[C@H]2O)c(-c2ccc(O)cc2)oc2cc(O)cc(O)c12
- inhibition at 10 µM (HUVEC [1]): 69.5%
- inhibition at 10 µM (HUVEC [2]): 76.6%
- inhibition at 10 µM (Mus musculus [3]): 73.9%
- inhibition (INH) (Mus musculus [4]): 69.6%

SMILES: CC(=O)Oc1cc(OC(C)=O)cc(Oc2c(OC(C)=O)cc(OC(C)=O)c3c2Oc2c(OC(C)=O)cc(Oc4c(OC(C)=O)cc(Oc5c(OC(C)=O)cc(OC(C)=O)c6c5Oc5c(OC(C)=O)cc(OC(C)=O)cc5O6)cc4OC(C)=O)cc2O3)c1
- inhibition at 10 µM (HUVEC [1]): 50.3%
- Activity (HUVEC [5]): Non-toxic
- inhibition at 10 µM (HUVEC [2]): 49.5%
- inhibition at 10 µM (Mus musculus [3]): 59.5%
- inhibition (INH) (Mus musculus [4]): 56.7%

SMILES: COc1cc(OC)cc(Oc2c(OC)cc(OC)c3c2Oc2c(OC)cc(Oc4c(OC)cc(Oc5c(OC)cc(OC)c6c5Oc5c(OC)cc(OC)cc5O6)cc4OC)cc2O3)c1
- inhibition at 10 µM (HUVEC [1]): 37.6%
- Activity (HUVEC [5]): Non-toxic
- inhibition at 10 µM (HUVEC [2]): 33%
- inhibition at 10 µM (Mus musculus [3]): 34.7%
- inhibition (INH) (Mus musculus [4]): 32.4%

SMILES: Oc1cc(O)cc(Oc2c(O)cc(O)c3c2Oc2c(O)cc(O)cc2O3)c1 [ECKOL]
- inhibition (HUVEC [6]): Active
- inhibition at 10 µM (HUVEC [1]): 59.6%
- Activity (HUVEC [5]): Non-toxic
- inhibition at 10 µM (HUVEC [2]): 56.5%
- inhibition at 10 µM (Mus musculus [3]): 52%
- inhibition (INH) (Mus musculus [4]): 61.7%

SMILES: Oc1cc(O)cc(Oc2c(O)cc(O)c3c2Oc2c(O)cc(Oc4c(O)cc(Oc5c(O)cc(O)c6c5Oc5c(O)cc(O)cc5O6)cc4O)cc2O3)c1 [DIECKOL]
- inhibition at 10 µM (HUVEC [1]): 71.3%
- Activity (HUVEC [5]): Non-toxic
- inhibition at 10 µM (HUVEC [2]): 74.9%
- inhibition at 10 µM (Mus musculus [3]): 74.4%
- inhibition (INH) (Mus musculus [4]): 69.9%
